# Laboratory results: ChEMBL document CHEMBL1139499, “Nucleotides and pronucleotides of 2,2-bis(hydroxymethyl)methylenecyclopropane analogues of purine nucleosides: synthesis and antiviral activity” (J Med Chem, 2005)
# Test system: Hepatitis B virus
# Experiment: Effective concentration required to inhibit hepatitis B virus replication in 2.2.15 cells in DNA hybridization assay
# Type: functional, organism-based
# Settings: HepG2 2.2.15
# In short: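 HBV assayed in 2.2.15 cells by DNA hybridization. CC50 values are those from the EBV/H-1 cytotoxicity determination, run in CEM cells. Single experiments unless specified otherwise.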
row,Compound,EC50 [µM]
1,COC(=O)C(C)NP(=O)(OCC1(CO)C/C1=C\n1cnc2c(O)nc(N)nc21)Oc1ccccc1 (stereo not given),> 10
2,Nc1nc(O)c2ncn(/C=C3\CC3(CO)COP(=O)(O)O)c2n1 (stereo not given),> 20
3,COC(=O)C(C)NP(=O)(OCC1(CO)C/C1=C\n1cnc2c(N)ncnc21)Oc1ccccc1 (stereo not given),> 20
4,Nc1ccn([C@@H]2CS[C@H](CO)O2)c(=O)n1 [LAMIVUDINE],0.05

# Test system: Daudi
# Experiment: Cytotoxic concentration to inhibit replication in daudi cells
# Type: functional
# Settings: Homo sapiens
row,Compound,CC50 [µM]
1,COC(=O)C(C)NP(=O)(OCC1(CO)C/C1=C\n1cnc2c(O)nc(N)nc21)Oc1ccccc1 (stereo not given),> 198
2,Nc1nc(O)c2ncn(/C=C3\CC3(CO)COP(=O)(O)O)c2n1 (stereo not given),> 146
3,COC(=O)C(C)NP(=O)(OCC1(CO)C/C1=C\n1cnc2c(N)ncnc21)Oc1ccccc1 (stereo not given),> 102

# Test system: Human betaherpesvirus 5
# Experiment: Effective concentration for antiviral activity against towne strain of human cytomegalovirus in plaque reduction assay
# Type: functional, organism-based
# Settings: not given
# In short: (§1)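 Human CMV (Towne and AD169 strains) grown in HFF cell culture; antiviral effect read by plaque reduction or by cytopathic effect (CPE) inhibition. Cytotoxicity measured in HFF cells. Single experiments unless specified otherwise.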
row,Compound,EC50 [µM]
1,COC(=O)C(C)NP(=O)(OCC1(CO)C/C1=C\n1cnc2c(O)nc(N)nc21)Oc1ccccc1 (stereo not given),> 100
2,Nc1nc(O)c2ncn(/C=C3\CC3(CO)COP(=O)(O)O)c2n1 (stereo not given),> 100
3,COC(=O)C(C)NP(=O)(OCC1(CO)C/C1=C\n1cnc2c(N)ncnc21)Oc1ccccc1 (stereo not given),> 100

# Test system: HFF
# Experiment: Cytotoxic concentration against town strain of human cytomegalovirus infected HFF cells of human (visual cytotoxicity)
# Type: functional
# Settings: not given
# In short: as §1
row,Compound,CC50 [µM]
1,Nc1nc(O)c2ncn(/C=C3\CC3(CO)COP(=O)(O)O)c2n1 (stereo not given),> 100

# Test system: Human gammaherpesvirus 4
# Experiment: Effective concentration required to inhibit Epstein-barr virus replication in daudi cells in viral capsid immunofluorescence ELISA
# Type: functional, organism-based
# Settings: human gammaherpesvirus 4, Daudi
row,Compound,EC50 [µM]
1,COC(=O)C(C)NP(=O)(OCC1(CO)C/C1=C\n1cnc2c(O)nc(N)nc21)Oc1ccccc1 (stereo not given),> 99
2,Nc1nc(O)c2ncn(/C=C3\CC3(CO)COP(=O)(O)O)c2n1 (stereo not given),> 146
3,COC(=O)C(C)NP(=O)(OCC1(CO)C/C1=C\n1cnc2c(N)ncnc21)Oc1ccccc1 (stereo not given),> 102

# Test system: Human alphaherpesvirus 2
# Experiment: Effective concentration required to inhibit herpes simplex virus 2 in HFF cells in cytopathic effect (CPE) assay
# Type: functional, organism-based
# Settings: Human alphaherpesvirus 2, HFF
# In short: (§2)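 HSV-1 and HSV-2 assayed in HFF cells by cytopathic effect (CPE) inhibition and by plaque reduction. Cytotoxicity measured in HFF cells. Single experiments unless specified otherwise.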
row,Compound,EC50 [µM]
1,COC(=O)C(C)NP(=O)(OCC1(CO)C/C1=C\n1cnc2c(O)nc(N)nc21)Oc1ccccc1 (stereo not given),> 198
2,Nc1nc(O)c2ncn(/C=C3\CC3(CO)COP(=O)(O)O)c2n1 (stereo not given),> 291
3,COC(=O)C(C)NP(=O)(OCC1(CO)C/C1=C\n1cnc2c(N)ncnc21)Oc1ccccc1 (stereo not given),> 205

# Test system: Human betaherpesvirus 5
# Experiment: Effective concentration for antiviral activity against AD169 strain of human cytomegalovirus in plaque reduction assay
# Type: functional, organism-based
# Settings: not given
# In short: as §1
row,Compound,EC50 [µM]
1,COC(=O)C(C)NP(=O)(OCC1(CO)C/C1=C\n1cnc2c(O)nc(N)nc21)Oc1ccccc1 (stereo not given),> 198
2,Nc1nc(O)c2ncn(/C=C3\CC3(CO)COP(=O)(O)O)c2n1 (stereo not given),> 291
3,COC(=O)C(C)NP(=O)(OCC1(CO)C/C1=C\n1cnc2c(N)ncnc21)Oc1ccccc1 (stereo not given),> 205

# Organism: Homo sapiens
# Experiment: Cytotoxic concentration to inhibit replication in 2.2.15 cells
# Type: functional
# Settings: HepG2 2.2.15
row,Compound,CC50 [µM]
1,Nc1ccn([C@@H]2CS[C@H](CO)O2)c(=O)n1 [LAMIVUDINE],> 100

# Test system: Human alphaherpesvirus 1
# Experiment: Effective concentration required to inhibit herpes simplex virus 1 in BSC-1 cells in ELISA
# Type: functional, organism-based
# Settings: Human alphaherpesvirus 1, BSC-1
# In short: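 HSV-1 assayed in BSC-1 cells with ELISA read-out; cytotoxicity in these assays determined in KB cells. Single experiments unless specified otherwise.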
row,Compound,EC50 [µM]
1,COC(=O)C(C)NP(=O)(OCC1(CO)C/C1=C\n1cnc2c(O)nc(N)nc21)Oc1ccccc1 (stereo not given),70
2,Nc1nc(O)c2ncn(/C=C3\CC3(CO)COP(=O)(O)O)c2n1 (stereo not given),> 100
3,COC(=O)C(C)NP(=O)(OCC1(CO)C/C1=C\n1cnc2c(N)ncnc21)Oc1ccccc1 (stereo not given),> 100

# Test system: not listed separately
# Experiment: Effective concentration required to inhibit varicella zoster virus replication in HFF cells
# Type: functional, cell-based
# Settings: Human alphaherpesvirus 3, HFF
# In short: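 VZV assayed in HFF cells by cytopathic effect (CPE) inhibition or by plaque reduction. Single experiments unless specified otherwise.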
row,Compound,EC50 [µM]
1,COC(=O)C(C)NP(=O)(OCC1(CO)C/C1=C\n1cnc2c(O)nc(N)nc21)Oc1ccccc1 (stereo not given),> 198
2,Nc1nc(O)c2ncn(/C=C3\CC3(CO)COP(=O)(O)O)c2n1 (stereo not given),> 291
3,COC(=O)C(C)NP(=O)(OCC1(CO)C/C1=C\n1cnc2c(N)ncnc21)Oc1ccccc1 (stereo not given),> 205

# Test system: Human alphaherpesvirus 1
# Experiment: Effective concentration required to inhibit herpes simplex virus 1 in HFF cells in cytopathic effect (CPE) assay
# Type: functional, organism-based
# Settings: Human alphaherpesvirus 1, HFF
# In short: as §2
row,Compound,EC50 [µM]
1,COC(=O)C(C)NP(=O)(OCC1(CO)C/C1=C\n1cnc2c(O)nc(N)nc21)Oc1ccccc1 (stereo not given),> 198
2,Nc1nc(O)c2ncn(/C=C3\CC3(CO)COP(=O)(O)O)c2n1 (stereo not given),> 291
3,COC(=O)C(C)NP(=O)(OCC1(CO)C/C1=C\n1cnc2c(N)ncnc21)Oc1ccccc1 (stereo not given),> 205

# Test system: KB (Homo sapiens)
# Experiment: Cytotoxic concentration required to inhibit KB cells
# Settings: not given
row,Compound,CC50 [µM]
1,COC(=O)C(C)NP(=O)(OCC1(CO)C/C1=C\n1cnc2c(O)nc(N)nc21)Oc1ccccc1 (stereo not given),> 100
2,Nc1nc(O)c2ncn(/C=C3\CC3(CO)COP(=O)(O)O)c2n1 (stereo not given),> 100
3,COC(=O)C(C)NP(=O)(OCC1(CO)C/C1=C\n1cnc2c(N)ncnc21)Oc1ccccc1 (stereo not given),> 100

# Test system: HFF
# Experiment: Cytotoxic concentration against towne strain of human cytomegalovirus infected HFF cells of human (visual cytotoxicity)
# Type: functional
# Settings: not given
# In short: as §1
row,Compound,CC50 [µM]
1,COC(=O)C(C)NP(=O)(OCC1(CO)C/C1=C\n1cnc2c(O)nc(N)nc21)Oc1ccccc1 (stereo not given),> 100
2,COC(=O)C(C)NP(=O)(OCC1(CO)C/C1=C\n1cnc2c(N)ncnc21)Oc1ccccc1 (stereo not given),> 100

# Test system: Human alphaherpesvirus 2
# Experiment: Effective concentration required to inhibit herpes simplex virus 2 in vero cells in plaque reduction assay
# Type: functional, organism-based
# Settings: Human alphaherpesvirus 2, Vero
# In short: (§3)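 HSV-1 and HSV-2 assayed in Vero cells by plaque reduction. Single experiments unless specified otherwise.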
row,Compound,EC50 [µM]
1,COC(=O)C(C)NP(=O)(OCC1(CO)C/C1=C\n1cnc2c(O)nc(N)nc21)Oc1ccccc1 (stereo not given),> 50
2,Nc1nc(O)c2ncn(/C=C3\CC3(CO)COP(=O)(O)O)c2n1 (stereo not given),> 50
3,COC(=O)C(C)NP(=O)(OCC1(CO)C/C1=C\n1cnc2c(N)ncnc21)Oc1ccccc1 (stereo not given),> 30

# Test system: not listed separately
# Experiment: Cytotoxic concentration to inhibit replication in H-1 cells (in CEM cells)
# Type: functional
# Settings: Homo sapiens, CCRF-CEM
# In short: (§4)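 EBV assayed in H-1 cells by DNA hybridization. Cytotoxicity determined separately in CEM cells. Single experiments unless specified otherwise.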
row,Compound,CC50 [µM]
1,COC(=O)C(C)NP(=O)(OCC1(CO)C/C1=C\n1cnc2c(O)nc(N)nc21)Oc1ccccc1 (stereo not given),> 100
2,Nc1nc(O)c2ncn(/C=C3\CC3(CO)COP(=O)(O)O)c2n1 (stereo not given),> 100
3,COC(=O)C(C)NP(=O)(OCC1(CO)C/C1=C\n1cnc2c(N)ncnc21)Oc1ccccc1 (stereo not given),> 25

# Test system: HFF
# Experiment: Cytotoxic concentration against AD169 strain of human cytomegalovirus infected HFF cells of human (by cytopathic effect inhibition assay)
# Type: functional
# Settings: not given
# In short: as §1
row,Compound,CC50 [µM]
1,COC(=O)C(C)NP(=O)(OCC1(CO)C/C1=C\n1cnc2c(O)nc(N)nc21)Oc1ccccc1 (stereo not given),> 198
2,Nc1nc(O)c2ncn(/C=C3\CC3(CO)COP(=O)(O)O)c2n1 (stereo not given),> 291
3,COC(=O)C(C)NP(=O)(OCC1(CO)C/C1=C\n1cnc2c(N)ncnc21)Oc1ccccc1 (stereo not given),> 205

# Test system: Human gammaherpesvirus 4
# Experiment: Effective concentration required to inhibit Epstein-barr virus replication in H-1 cells in DNA hybridization assay
# Type: functional, organism-based
# Settings: human gammaherpesvirus 4, H-1
# In short: as §4
row,Compound,EC50 [µM]
1,COC(=O)C(C)NP(=O)(OCC1(CO)C/C1=C\n1cnc2c(O)nc(N)nc21)Oc1ccccc1 (stereo not given),> 20
2,Nc1nc(O)c2ncn(/C=C3\CC3(CO)COP(=O)(O)O)c2n1 (stereo not given),> 20
3,COC(=O)C(C)NP(=O)(OCC1(CO)C/C1=C\n1cnc2c(N)ncnc21)Oc1ccccc1 (stereo not given),> 20

# Test system: Human alphaherpesvirus 1
# Experiment: Effective concentration required to inhibit herpes simplex virus 1 in vero cells in plaque reduction assay
# Type: functional, organism-based
# Settings: Human alphaherpesvirus 1, Vero
# In short: as §3
row,Compound,EC50 [µM]
1,COC(=O)C(C)NP(=O)(OCC1(CO)C/C1=C\n1cnc2c(O)nc(N)nc21)Oc1ccccc1 (stereo not given),> 50
2,Nc1nc(O)c2ncn(/C=C3\CC3(CO)COP(=O)(O)O)c2n1 (stereo not given),> 50
3,COC(=O)C(C)NP(=O)(OCC1(CO)C/C1=C\n1cnc2c(N)ncnc21)Oc1ccccc1 (stereo not given),> 30
